Assay results as given in ChEMBL document CHEMBL1138395, “Adamantane sulfone and sulfonamide 11-beta-HSD1 Inhibitors” (Bioorg Med Chem Lett, 2007).

Columns and labels:
[1] = target: 11-beta-hydroxysteroid dehydrogenase 1 (Mus musculus, UniProt P50172); assay: Inhibition of mouse HSD1 assessed as interconversion of cortisone to cortisol
Summary of the method: (§1)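 Enzyme inhibition measured as blocking the interconversion between cortisone and cortisol by mouse HSD1 (reported as Ki) or mouse HSD2 (reported as IC50); values are means of at least two experiments.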

[2] = target: T1, 11-beta-hydroxysteroid dehydrogenase type 2 (Mus musculus, UniProt P51661); assay: Inhibition of mouse HSD2 assessed as interconversion of cortisone to cortisol; summary of the method: as §1
T1 sequence (P51661 whole entry): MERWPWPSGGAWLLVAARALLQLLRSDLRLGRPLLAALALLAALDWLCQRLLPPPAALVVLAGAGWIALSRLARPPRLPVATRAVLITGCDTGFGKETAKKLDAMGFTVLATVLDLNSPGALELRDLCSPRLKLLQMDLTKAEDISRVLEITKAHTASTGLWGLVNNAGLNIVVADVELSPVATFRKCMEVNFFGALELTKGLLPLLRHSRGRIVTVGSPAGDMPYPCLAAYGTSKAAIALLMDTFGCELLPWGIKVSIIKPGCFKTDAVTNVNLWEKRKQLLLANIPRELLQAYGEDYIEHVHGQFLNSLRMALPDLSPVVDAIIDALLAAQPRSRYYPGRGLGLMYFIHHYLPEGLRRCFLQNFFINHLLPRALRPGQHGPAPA

[3] = Metabolic stability in mouse liver microsomes assessed as compound remaining after 30 mins; format: ADME, Microsome; details: read-out: Stability
Summary of the method: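 Test compound incubated with mouse liver microsomes for 30 min; percent of parent compound remaining afterward reported.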

[4] = target: T2, 11-beta-hydroxysteroid dehydrogenase type 2 (Homo sapiens, UniProt P80365); assay: Inhibition of human HSD2 assessed as interconversion of cortisone to cortisol
T2 sequence (P80365 whole entry): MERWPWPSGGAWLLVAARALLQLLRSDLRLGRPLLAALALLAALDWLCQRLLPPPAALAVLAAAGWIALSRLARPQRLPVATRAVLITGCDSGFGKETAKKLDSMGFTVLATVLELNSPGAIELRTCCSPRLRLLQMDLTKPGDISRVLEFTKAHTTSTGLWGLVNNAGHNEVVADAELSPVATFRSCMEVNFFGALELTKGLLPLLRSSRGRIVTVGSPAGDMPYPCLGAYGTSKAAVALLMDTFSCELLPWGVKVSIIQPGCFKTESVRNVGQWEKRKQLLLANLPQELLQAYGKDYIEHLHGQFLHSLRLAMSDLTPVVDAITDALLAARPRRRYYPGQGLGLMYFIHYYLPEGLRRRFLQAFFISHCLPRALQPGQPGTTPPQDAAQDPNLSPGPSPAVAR

[5] = target: T3, 11-beta-hydroxysteroid dehydrogenase 1 (Homo sapiens, UniProt P28845); assay: Inhibition of human HSD1 expressed in HEK cells; format: cell-based, HEK293
T3 sequence (P28845 whole entry): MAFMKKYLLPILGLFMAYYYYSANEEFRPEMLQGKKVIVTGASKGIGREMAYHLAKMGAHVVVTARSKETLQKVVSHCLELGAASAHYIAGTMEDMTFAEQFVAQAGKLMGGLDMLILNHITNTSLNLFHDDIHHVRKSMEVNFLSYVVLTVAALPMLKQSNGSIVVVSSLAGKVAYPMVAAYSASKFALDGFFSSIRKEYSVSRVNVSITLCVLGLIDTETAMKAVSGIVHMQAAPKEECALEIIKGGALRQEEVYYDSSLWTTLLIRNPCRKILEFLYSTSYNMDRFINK

[6] = target: T3, 11-beta-hydroxysteroid dehydrogenase 1; assay: Inhibition of human HSD1 assessed as interconversion of cortisone to cortisol
Mus musculus [7] = assay: Ex vivo inhibition of brain 11-beta-HSD1 in DIO mouse at 30 mg/kg, po after 16 hrs; format: functional
Summary of the method: (§2)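 DIO mice dosed orally at 30 mpk; animals killed 1, 7 and 16 h after the dose and liver, fat and brain taken. Ex vivo 11-β-HSD1 activity (cortisol levels) in tissue was measured and percent inhibition expressed relative to vehicle-dosed animals; means from two animals per point.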

Mus musculus [8] = assay: Ex vivo inhibition of fat 11-beta-HSD1 in DIO mouse at 30 mg/kg, po after 16 hrs; format: functional; summary of the method: as §2
Mus musculus [9] = assay: Ex vivo inhibition of liver 11-beta-HSD1 in DIO mouse at 30 mg/kg, po after 16 hrs; format: functional; summary of the method: as §2
[10] = Half life in mouse at 10 mg/kg, iv; format: ADME, organism-based; set-up: dose 10 mg/kg, route intravenous; details: in vivo
[11] = Plasma clearance in mouse at 10 mg/kg, iv; format: ADME, organism-based; set-up: dose 10 mg/kg, route intravenous
Mus musculus [12] = assay: Ex vivo inhibition of brain 11-beta-HSD1 in DIO mouse at 30 mg/kg, po after 7 hrs; format: functional; summary of the method: as §2
[13] = AUC in mouse at 10 mg/kg, po; format: ADME, organism-based; set-up: dose 10 mg/kg, route oral; details: plasma
[14] = Volume of distribution at steady state in mouse at 10 mg/kg; format: ADME, organism-based; set-up: dose 10 mg/kg; details: in vivo, read-out: Vdss
Mus musculus [15] = assay: Ex vivo inhibition of fat 11-beta-HSD1 in DIO mouse at 30 mg/kg, po after 7 hrs; format: functional; summary of the method: as §2
Mus musculus [16] = assay: Ex vivo inhibition of liver 11-beta-HSD1 in DIO mouse at 30 mg/kg, po after 7 hrs; format: functional; summary of the method: as §2
Mus musculus [17] = assay: Ex vivo inhibition of liver 11-beta-HSD1 in DIO mouse at 30 mg/kg, po after 1 hr; format: functional; summary of the method: as §2
Mus musculus [18] = assay: Ex vivo inhibition of brain 11-beta-HSD1 in DIO mouse at 30 mg/kg, po after 1 hr; format: functional; summary of the method: as §2
Mus musculus [19] = assay: Ex vivo inhibition of fat 11-beta-HSD1 in DIO mouse at 30 mg/kg, po after 1 hr; format: functional; summary of the method: as §2
[20] = Oral bioavailability in mouse at 10 mg/kg; format: ADME, organism-based; details: in vivo
[21] = Volume of distribution at terminal phase in mouse at 10 mg/kg; format: ADME, organism-based; set-up: dose 10 mg/kg; details: in vivo, read-out: Vbeta
[22] = Volume of distribution at steady state in mouse at 5 mg/kg, iv and 10 mg/kg, po; format: ADME, organism-based; details: in vivo, read-out: Vdss
[23] = Oral bioavailability in mouse at 5 mg/kg, iv and 10 mg/kg, po; format: ADME, organism-based; details: in vivo
[24] = AUC in mouse at 5 mg/kg, iv and 10 mg/kg, po; format: ADME, organism-based; details: plasma
[25] = Volume of distribution at terminal phase in mouse at 5 mg/kg, iv and 10 mg/kg, po; format: ADME, organism-based; details: in vivo, read-out: Vbeta
[26] = Plasma clearance in mouse at 5 mg/kg, iv and 10 mg/kg, po; format: ADME, organism-based
[27] = Half life in mouse at 5 mg/kg, iv and 10 mg/kg, po; format: ADME, organism-based; details: in vivo

Sequence of 11-beta-hydroxysteroid dehydrogenase 1 (Mus musculus, UniProt P50172) (P50172 whole entry): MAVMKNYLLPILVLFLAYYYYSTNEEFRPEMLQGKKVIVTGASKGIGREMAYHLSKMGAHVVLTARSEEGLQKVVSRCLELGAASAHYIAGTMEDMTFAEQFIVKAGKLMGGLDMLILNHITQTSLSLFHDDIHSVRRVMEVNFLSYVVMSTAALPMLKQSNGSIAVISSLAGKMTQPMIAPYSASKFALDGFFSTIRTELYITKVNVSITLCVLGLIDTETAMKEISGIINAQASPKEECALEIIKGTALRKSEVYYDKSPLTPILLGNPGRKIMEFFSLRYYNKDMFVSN

SMILES	Ki [1] [µM]	IC50 [2] [µM]	remaining at 0.5 h [3] [%]	IC50 [4] [µM]	IC50 [5] [µM]	Ki [6] [µM]	also measured
CCS(=O)(=O)[C@]12CC3CC(C1)[C@@H](NC(=O)C(C)(C)Oc1ccc(F)cc1Cl)C(C3)C2	0.007	> 100	–	–	–	–	–
CC(C)(Oc1cccc(Cl)c1)C(=O)N[C@H]1C2CC3CC1C[C@](S(C)(=O)=O)(C3)C2	0.01	> 100	7	–	–	–	–
CC(C)(Oc1ccccc1)C(=O)N[C@H]1C2CC3CC1C[C@](S(N)(=O)=O)(C3)C2	0.013	> 100	62	–	–	–	–
CNS(=O)(=O)[C@]12CC3CC(C1)[C@@H](NC(=O)C(C)(C)Oc1ccc(Cl)cc1)C(C3)C2	–	> 100	< 1	–	–	–	–
CC(C)(Oc1cccc(Cl)c1)C(=O)N[C@H]1C2CC3CC1C[C@](S(N)(=O)=O)(C3)C2	0.006	> 100	–	6.3	0.32	0.004	–
COc1cc(F)ccc1OC(C)(C)C(=O)N[C@H]1C2CC3CC1C[C@](S(C)(=O)=O)(C3)C2	0.007	> 100	–	> 100	0.69	0.02	–
CC(C)(Oc1ccc(Cl)cc1F)C(=O)N[C@H]1C2CC3CC1C[C@](S(C)(=O)=O)(C3)C2	0.008	> 100	63	–	–	–	–
CC(C)(Oc1ccc(F)cc1Cl)C(=O)N[C@H]1C2CC3CC1C[C@](S(N)(=O)=O)(C3)C2	0.003	> 100	61	> 100	0.125	0.006	inhibition in vivo at 30 mg/kg (Mus musculus [7]): 73%; inhibition in vivo at 30 mg/kg (Mus musculus [8]): 93%; inhibition in vivo at 30 mg/kg (Mus musculus [9]): 82%; half-life [10]: 2.8 h; clearance [11]: 0.9 L/h/kg; inhibition in vivo at 30 mg/kg (Mus musculus [12]): 48%; AUC [13]: 7 µg·h/mL; Vd [14]: 2.6 L/kg; inhibition in vivo at 30 mg/kg (Mus musculus [15]): 88%; inhibition in vivo at 30 mg/kg (Mus musculus [16]): 78%; inhibition in vivo at 30 mg/kg (Mus musculus [17]): 70%; inhibition in vivo at 30 mg/kg (Mus musculus [18]): 29%; inhibition in vivo at 30 mg/kg (Mus musculus [19]): 62%; bioavailability [20]: 61%; Vd [21]: 3.5 L/kg
CC(C)(Oc1ccc(Cl)cc1)C(=O)N[C@H]1C2CC3CC1C[C@](S(C)(=O)=O)(C3)C2	0.008	> 100	70	–	–	–	–
CC(C)(C(=O)N[C@H]1C2CC3CC1C[C@](S(N)(=O)=O)(C3)C2)c1ccccc1	0.21	> 100	–	> 100	0.42	0.008	–
CC(C)(Oc1ccc(Cl)cc1)C(=O)N[C@H]1C2CC3CC1C[C@](S(N)(=O)=O)(C3)C2	–	> 100	96	–	–	–	Vd [22]: 2.1 L/kg; bioavailability [23]: 150%; AUC [24]: 18.3 µg·h/mL; Vd [25]: 2.1 L/kg; clearance [26]: 0.8 L/h/kg; half-life [27]: 1.8 h
